Experimental data pooled from the literature.
Converted amounts (≈) assume the structure as drawn.
Organism: Candida albicans

| SMILES | read-out | technique | strain | tested at | time | endpoint | result |
| --- | --- | --- | --- | --- | --- | --- | --- |
| COc1ccc(N=Nc2c(N)nn3c(-c4ccco4)cc(-c4ccc(OCc5ccccc5)cc4)nc23)cc1 | microbial killing | broth dilution | ATCC10231 | – | – | MFC | 62.5 µg/mL (≈ 121 µM) |
| C#CCON=C1C=CC(=C(C#N)c2ccccc2)C=C1 | microbial killing | broth dilution | ATCC10231 | – | 48 h | MFC | 32 µg/mL (≈ 123 µM) |
| COc1cc(C=NNC(=O)CSc2nc3c(C)cccc3c(=O)n2-c2ccccc2)ccc1OS(C)(=O)=O | microbial growth | well diffusion | – | 20 µg/mL | – | inhibition zone | 3 mm |
| Nc1nn2c(-c3ccc(Cl)cc3Cl)cc(-c3ccc(OCc4ccccc4)cc3)nc2c1N=Nc1ccc(F)cc1 | microbial killing | broth dilution | ATCC10231 | – | – | MFC | 125 µg/mL (≈ 214 µM) |
| OC(Cn1cncn1)(Cn1cncn1)c1ccc(F)cc1F | microbial growth | broth dilution | 56452 | – | 48 h | MIC | 1 µM (≈ 0.306 µg/mL) |
| C=CC(=O)ON=C1C=CC(=C(C#N)c2ccccc2)C=C1 | microbial killing | broth dilution | ATCC10231 | – | 48 h | MFC | 4 µg/mL (≈ 14.5 µM) |
| CC(=O)N1CCN(c2ccc(OCC3COC(Cn4ccnc4)(c4ccc(Cl)cc4Cl)O3)cc2)CC1 (centres unmarked) | microbial growth | broth dilution | SP3931 | – | 48 h | MIC | 2 µM (≈ 1.06 µg/mL) |
| CCCS(=O)(=O)Oc1ccc(C=NNC(=O)CSc2nc3c(C)cccc3c(=O)n2-c2ccccc2)cc1OC | microbial growth | well diffusion | – | 20 µg/mL | – | inhibition zone | 4 mm |
| CC(=O)N1CCN(c2ccc(OCC3COC(Cn4ccnc4)(c4ccc(Cl)cc4Cl)O3)cc2)CC1 (centres unmarked) | microbial growth | well diffusion | MTCC227 | 1000 µg/mL | 18 h | inhibition zone | 24 mm |
| CCCS(=O)(=O)Oc1cc(C=NNC(=O)CSc2nc3c(C)cccc3c(=O)n2-c2ccccc2)ccc1OC | microbial growth | well diffusion | – | 20 µg/mL | – | inhibition zone | 2 mm |
| CC(=O)N1CCN(c2ccc(OCC3COC(Cn4ccnc4)(c4ccc(Cl)cc4Cl)O3)cc2)CC1 (centres unmarked) | microbial killing | broth dilution | ATCC10231 | – | – | MFC | 31.3 µg/mL (≈ 58.9 µM) |
| COc1ccc(C=NNC(=O)CSc2nc3c(C)cccc3c(=O)n2-c2ccccc2)cc1OS(C)(=O)=O | microbial growth | well diffusion | – | 20 µg/mL | – | inhibition zone | 4 mm |
| Cc1ccc(N=Nc2c(N)nn3c(-c4ccco4)cc(-c4ccc(OCc5ccccc5)cc4)nc23)cc1 | microbial killing | broth dilution | ATCC10231 | – | – | MFC | 125 µg/mL (≈ 250 µM) |
| C[C@@H]1[C@H](O)[C@@H](C)/C=C/C=C/C=C/C=C/C=C/C=C/C=C/[C@H](O[C@@H]2O[C@H](C)[C@@H](O)[C@H](N)[C@@H]2O)C[C@@H]2O[C@](O)(C[C@@H](O)C[C@@H](O)[C@H](O)CC[C@@H](O)C[C@@H](O)CC(=O)O[C@H]1C)C[C@H](O)[C@H]2C(=O)O | microbial growth | broth dilution | SP3931 | – | 48 h | MIC | < 0.25 µM |
| COc1ccc(N=Nc2c(N)nn3c(-c4ccc(Cl)cc4Cl)cc(-c4ccc(OCc5ccccc5)cc4)nc23)cc1 | microbial killing | broth dilution | ATCC10231 | – | – | MFC | 250 µg/mL (≈ 420 µM) |
| CCS(=O)(=O)Oc1ccc(C=NNC(=O)CSc2nc3c(C)cccc3c(=O)n2-c2ccccc2)cc1OC | microbial growth | well diffusion | – | 20 µg/mL | – | inhibition zone | 3 mm |
| CCCCCCCCCCCC(=O)ON=C1C=CC(=C(C#N)c2ccccc2)C=C1 | microbial killing | broth dilution | ATCC10231 | – | 48 h | MFC | 512 µg/mL (≈ 1270 µM) |
| C[C@@H]1[C@H](O)[C@@H](C)/C=C/C=C/C=C/C=C/C=C/C=C/C=C/[C@H](O[C@@H]2O[C@H](C)[C@@H](O)[C@H](N)[C@@H]2O)C[C@@H]2O[C@](O)(C[C@@H](O)C[C@@H](O)[C@H](O)CC[C@@H](O)C[C@@H](O)CC(=O)O[C@H]1C)C[C@H](O)[C@H]2C(=O)O | microbial growth | broth dilution | – | – | – | MIC90 | 0.84 µM (≈ 0.776 µg/mL) |
| CS(=O)(=O)Oc1ccc(C=NNC(=O)CSc2nc3ccc(Cl)cc3c(=O)n2-c2ccccc2)cc1 | microbial growth | well diffusion | – | 20 µg/mL | – | inhibition zone | 2 mm |
| N#CC(=C1C=CC(=NOC(=O)OCc2ccccc2)C=C1)c1ccccc1 | microbial killing | broth dilution | ATCC10231 | – | 48 h | MFC | 256 µg/mL (≈ 718 µM) |
